Results published in publication PMC5604227 (Biochemistry, 2016).
Where “and” joins values, the source holds several entries; their conditions need not be identical. Equal entries are not always repeated.

Legend:
C146S-dUMP complex = C146S-dUMP complex (Escherichia coli, UniProt P0A884, C146S); type: binding, E. coli; settings: 5 °C
C146S TSase [1] = biological target: T1, C146S TSase (Escherichia coli, UniProt P0A884, C146S); settings: cited from earlier work
wild-type TSase [2] = biological target: T2, wild-type TSase (Escherichia coli, UniProt P0A884); settings: ITC; cited from earlier work
T2 sequence (P0A884 whole entry): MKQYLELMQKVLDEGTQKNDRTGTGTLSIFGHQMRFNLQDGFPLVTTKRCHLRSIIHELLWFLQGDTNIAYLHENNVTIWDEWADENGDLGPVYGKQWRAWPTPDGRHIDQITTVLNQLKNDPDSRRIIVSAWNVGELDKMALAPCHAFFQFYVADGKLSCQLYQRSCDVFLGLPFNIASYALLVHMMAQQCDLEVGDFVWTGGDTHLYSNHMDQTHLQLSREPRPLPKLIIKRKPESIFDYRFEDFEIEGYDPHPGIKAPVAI

C146S TSase [3] = biological target: T1, C146S TSase; experiment: ITC of dUMP binding to C146S TSase; set-up: species or system E. coli
wild-type TSase [4] = biological target: T2, wild-type TSase; set-up: species or system E. coli
Outline: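 1H-13C HSQC of wild-type TSase with dUMP bound, U-[2H,13C,15N] ILV-methyl labelled (Ile δ1 only; Leu/Val one methyl protonated). Fraction of the covalently bound state taken from the relative intensities of its assigned resonances. Forward covalent-bond formation rate calculated from that fraction and a prior literature bond-breakage rate (H5 solvent exchange, 0.01 min−1, similar pH and temperature).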

[5] = test system: TSase (wild-type and C146S); set-up: species or system E. coli
[6] = C146S relative to wild-type, 25 °C

T1 sequence (P0A884 whole entry C146S): as the sequence (P0A884 whole entry) above, with C146S counted along it
Chain of C146S-dUMP complex (P0A884 whole entry C146S, one chain of several): as the sequence (P0A884 whole entry) above, with C146S counted along it

Cc1nc2ccc(CN(C)c3ccc(C(=O)N[C@@H](CCC(=O)O)C(=O)O)s3)cc2c(=O)[nH]1 [Raltitrexed]
cooperativity ρ (C146S-dUMP complex): 1.3 ± 0.3

O=c1ccn([C@H]2C[C@H](O)[C@@H](COP(=O)(O)O)O2)c(=O)[nH]1 [dUMP]
fold weaker KD of C146S for dUMP than wild-type (C146S TSase [1]): ~2 fold
change in protonation state on binding (loss of proton per binding event) (wild-type TSase [2]): less than 0.1 proton
fold weaker dUMP binding (C146S TSase [3]; [6]): 18 fold and 20 fold
ΔΔG°bind penalty for formation of the dUMP complex (C146S TSase [3]; [6]): 1.7 kcal/mol
change in TΔS° per binding event (C146S TSase [3]; C146S vs wild-type): ~1 kcal/mol
sum of calorimetric TΔΔS° values for both binding events (C146S TSase [3]; C146S vs wild-type): -1.7 kcal/mol
fraction of covalently bound state (wild-type TSase [4]; wild-type dUMP complex, from resonance intensities): 19% and ~20%
total TΔΔS°conf associated with binding both dUMP molecules ([5]; scaled to probes in the dimer, C146S vs wild-type): -2.08 ± 0.18 kcal/mol
ΔS°conf opposing binding of each dUMP molecule ([5]; wild-type TSase): ~1 kcal/mol

O=c1[nH]c(=O)n([C@H]2C[C@H](O)[C@@H](COP(=O)(O)O)O2)cc1F [5F-dUMP]
population of the minor (covalent) state relative to dUMP complex (wild-type TSase [4]; wild-type TSase complex): significantly increased
